Molecules are shown by their SMILES. The source made the active and inactive calls. The rule behind the calls is not given here.

The subject of data set [1] is A549. Kind of data set: Antiproliferative activity against human A549 cells assessed as reduction in cell viability after 72 hrs by MTT assay. Format: functional, cell-based. The following applies: A549, 72 h.
In data set [2] the test system is A549. Kind of data set: Cytotoxicity against human A549 cells assessed as change in cell morphology incubated for 48 hrs. Format: functional, cell-based.
In data set [3] the target is T1, Tubulin (Sus scrofa) (UniProt P02554+P02550). Kind of data set: Induction of porcine brain tubulin polymerization at 10 uM.
T1 sequence (P02550 whole entry, looked up): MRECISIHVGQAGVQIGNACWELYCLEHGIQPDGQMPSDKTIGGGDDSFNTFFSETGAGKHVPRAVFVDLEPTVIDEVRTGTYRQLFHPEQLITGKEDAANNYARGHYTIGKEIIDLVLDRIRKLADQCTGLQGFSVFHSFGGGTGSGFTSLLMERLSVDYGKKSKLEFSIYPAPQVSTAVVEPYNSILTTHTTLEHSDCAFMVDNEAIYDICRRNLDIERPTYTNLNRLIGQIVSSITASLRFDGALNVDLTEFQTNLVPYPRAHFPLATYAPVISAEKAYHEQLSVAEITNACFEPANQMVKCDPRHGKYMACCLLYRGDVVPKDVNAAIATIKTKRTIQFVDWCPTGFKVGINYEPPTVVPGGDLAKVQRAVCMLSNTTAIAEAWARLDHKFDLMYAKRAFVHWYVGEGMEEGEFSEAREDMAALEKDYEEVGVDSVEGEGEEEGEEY
T1 sequence (P02554 whole entry, looked up): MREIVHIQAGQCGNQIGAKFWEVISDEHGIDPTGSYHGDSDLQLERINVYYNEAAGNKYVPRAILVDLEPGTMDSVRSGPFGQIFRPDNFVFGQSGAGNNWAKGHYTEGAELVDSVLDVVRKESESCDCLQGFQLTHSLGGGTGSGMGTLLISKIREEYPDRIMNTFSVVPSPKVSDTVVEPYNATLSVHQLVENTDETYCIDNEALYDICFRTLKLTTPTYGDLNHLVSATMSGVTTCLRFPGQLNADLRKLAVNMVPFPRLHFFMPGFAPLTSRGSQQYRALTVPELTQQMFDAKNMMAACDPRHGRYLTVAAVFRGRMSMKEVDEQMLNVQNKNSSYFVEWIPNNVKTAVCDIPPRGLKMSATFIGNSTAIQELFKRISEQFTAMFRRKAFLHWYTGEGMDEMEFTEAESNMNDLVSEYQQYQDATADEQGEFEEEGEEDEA
In data set [4] the test system is A549. As to the kind of experiment: Induction of cell cycle arrest in human A549 cells assessed as accumulation at G2/M phase at 5 uM incubated for 24 hrs by Muse cell analyzer based flow cytometry (reference value: 22.3 to 24%). Format: functional.
For data set [5], the system named is A549. Kind of data set: Induction of cell cycle arrest in human A549 cells assessed as accumulation at G0/G1 phase at 5 uM incubated for 24 hrs by Muse cell analyzer based flow cytometry (reference value: 63.9%). Format: functional.
In data set [6] the target is T1, Tubulin (Sus scrofa). Kind of data set: Inhibition of porcine brain tubulin polymerization at 10 uM.
Data set [7] deals with A549. As to the kind of experiment: Induction of cell cycle arrest in human A549 cells assessed as accumulation at G0/G1 phase at 2.5 uM incubated for 24 hrs by Muse cell analyzer based flow cytometry (reference value: 63.9%). Format: functional.
In data set [8] the test system is A549. As to the kind of experiment: Induction of cell cycle arrest in human A549 cells assessed as accumulation at S phase at 5 uM incubated for 24 hrs by Muse cell analyzer based flow cytometry (reference value: 8%). Format: functional.
Data set [9] concerns A549. As to the kind of experiment: Induction of cell cycle arrest in human A549 cells assessed as increase in accumulation at G2/M phase incubated for 24 hrs by Muse cell analyzer based flow cytometry. Format: functional.
The test system of data set [10] is A549. As to the kind of experiment: Induction of cell cycle arrest in human A549 cells assessed as accumulation at S phase at 2.5 uM incubated for 24 hrs by Muse cell analyzer based flow cytometry (reference value: 8%). Format: functional.
Data set [11] concerns A549. As to the kind of experiment: Induction of cell cycle arrest in human A549 cells assessed as accumulation at G2/M phase at 2.5 uM incubated for 24 hrs by Muse cell analyzer based flow cytometry (reference value: 22.3 to 24%). Format: functional.
The nature of data set [12]: Drug uptake in nucleus of human A549 cells at 250 uM incubated for 3 hrs by Hoechst 33342 staining based confocal laser microscopic method. Format: ADME, subcellular. The following applies: a549, 3 h. In a few lines:
(§1)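 Live A549 cells were incubated for 3 h with the FITC-linked conjugate at 250 μM, then stained with Hoechst 33342 nuclear dye at 0.1 for 5 min. Live-cell confocal laser microscopy located the green signal in the cytoplasm or nucleus.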

The subject of data set [13] is A549. As to the kind of experiment: Induction of cell cycle arrest in human A549 cells assessed as accumulation at G2/M phase at 200 uM incubated for 24 hrs by Muse cell analyzer based flow cytometry (reference value: 16.2%). Format: functional.
Data set [14] in a line: Drug uptake in cytoplasm of human A549 cells at 250 uM incubated for 3 hrs by Hoechst 33342 staining based confocal laser microscopic method. Format: ADME, subcellular. The conditions noted are these: a549, 3 h. In a few lines:
as §1

Take `COC(=O)c1ccc(-c2c(-c3ccccc3)n(CCOCCOCCO)c3ccccc23)cc1`: the IC50 in the data set with A549 [1] is 30.8 µM.
In the case of `COC(=O)c1ccc(-c2c(-c3ccccc3)c3ccccc3n2CCOCCOCCO)cc1`, in the data set on A549 [1], the half-inhibitory concentration (IC50) worked out at 41.3 µM.
`O=C(OCCOCCOCCO)c1ccc(-c2c(-c3ccccc3)[nH]c3ccccc23)cc1`: in the data set on A549 [1], the half-maximal inhibitory concentration (IC50) turned out to be 10.2 µM. In addition, in the data set with A549 [2], the result was Active.
On to `O=C(OCCOCCOCCO)c1ccc(-c2[nH]c3ccccc3c2-c2ccccc2)cc1`, for which the half-inhibitory concentration (IC50) with A549 [1] stood at 29.5 µM.
Take `CC(=O)O[C@H]1C(=O)[C@@]2(C)[C@H]([C@H](OC(=O)c3ccccc3)[C@]3(O)C[C@H](OC(=O)[C@H](O)[C@@H](NC(=O)c4ccccc4)c4ccccc4)C(C)=C1C3(C)C)[C@]1(OC(C)=O)CO[C@@H]1C[C@@H]2O`: on Tubulin (Sus scrofa) [3], the outcome was Active.
Turning to `COC(=O)c1ccc(-c2c(-c3ccccc3)[nH]c3ccccc23)cc1`, the Activity in the data set on A549 [4] was 70 - 71%; in the data set on A549 [5], 10.2%; in the data set on A549 [7], 40.9%; in the data set on A549 [8] it was 7.5%; in the data set on A549 [9], “Dose-dependent effect”; with A549 [10], 9.5%. For the same compound, in the data set on A549 [11], the Activity is recorded as 41.4 - 42.8%. Besides, the inhibition entry on Tubulin (Sus scrofa) [6] was “Active”.
Regarding `O=C(OCCOCCOCCOCCOCCOCCNC(=S)Nc1ccc(-c2c3ccc(=O)cc-3oc3cc(O)ccc23)c(C(=O)O)c1)c1ccc(-c2c(-c3ccccc3)[nH]c3ccccc23)cc1`, the figures for the Drug uptake result in [12] and in [14] were “Not Active” and “Active”, respectively. For the same compound, in the data set with A549 [13], the Activity came out at 53.3%. In the data set on A549 [1], the IC50 is 238 µM.

The record behind these values is ChEMBL document CHEMBL4342424, “A synthetic 2,3-diarylindole induces microtubule destabilization and G2/M cell cycle arrest in lung cancer cells” (Bioorg Med Chem Lett, 2020).
